Hits are enriched below; roughly 1.1% of the tested compounds scored in any of these assays.
LYPLA2 counter: LYPLA2 (human) inhibition in PME1 counter-screen | O95372 | recombinant LYPLA2, FP-Rh probe fluorescence polarization | inhibition, % at 5.9 µM | 0.38% of 320,000 active | AID 2177;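 active = inhibition above the screen-wide mean plus 3 SD, limit set per campaign, cut at about 26% in these data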;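 note: 0% = LYPLA2 with DMSO and 100% = wells lacking LYPLA2 enzyme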
proCasp7 act: counter-screen for procaspase-3 activators: activators of human procaspase-7; P55210; activation, % at 8.5 µM; recombinant procaspase-7, Ac-DEVD-pNA absorbance 405 nm; D23A/D198A/D206A triple mutant, cannot self-cleave; scale: DMSO 0, 5 µM enzyme 100; 0.093% of 330,000 active;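 active = percent activation above the screen-wide mean plus 3 SD, cut at about 25% in these data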
Target sequence (P55210 whole entry D23A/D198A/D206A): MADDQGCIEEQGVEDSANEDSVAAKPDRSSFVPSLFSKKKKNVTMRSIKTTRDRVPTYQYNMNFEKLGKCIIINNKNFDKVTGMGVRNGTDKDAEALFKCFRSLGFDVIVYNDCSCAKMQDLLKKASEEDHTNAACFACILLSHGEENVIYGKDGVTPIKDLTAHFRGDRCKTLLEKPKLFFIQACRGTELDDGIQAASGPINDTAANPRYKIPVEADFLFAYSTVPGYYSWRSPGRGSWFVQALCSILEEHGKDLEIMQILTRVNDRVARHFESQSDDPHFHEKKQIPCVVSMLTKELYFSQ
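System: Procaspase-7 triple mutant (PC-7 D3A); measure: % activation from two-timepoint absorbance difference, scaled to controls; times: 1 h compound preincubation, 2 h substrate cleavage, 25 °C; also added: Ac-DEVD-pNA substrate, 400 µM as added; measured by: Epi-absorbance of released pNA at 405 nm, two timepoints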
LYPLA1 counter: blocks human lysophospholipase 1, a PME1 counter-screen; recombinant LYPLA1, FP-Rh probe fluorescence polarization; AID 2174; inhibition, % at 5.9 µM; 0.16% of 320,000 active; O75608;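 active = inhibition above the mean of all tested compounds plus 3 SD, set per campaign, cut at about 14% in these data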;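 note: inhibitors block serine hydrolase probe labeling of LYPLA1 so polarization falls; 0% = enzyme with DMSO and 100% = wells lacking LYPLA1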
proCasp3 act: procaspase-3 (human) activation; AID 463141; P42574; recombinant procaspase-3 D3A, Ac-DEVD-pNA absorbance 405 nm; 0.11% of 330,000 active; activation, % at 8.5 µM;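 active = activation above the mean of all tested compounds plus 3 SD, cut at about 21% in these data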;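 note: 0% = DMSO alone and 100% = DMSO wells spiked with extra 5 µM PC-3 D3A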
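Assay system – Procaspase-3 D3A mutant · Benchmarks – DMSO low control, extra-enzyme high control · Technique – 405 nm absorbance of p-nitroaniline, reads at 0 and 120 min · Doses – 8.5 µM nominal · Measure – % activation between DMSO and enzyme-spiked controls · Also added – Ac-DEVD-pNA chromogenic peptide substrate · Schedule – 1 h compound preincubation, 2 h substrate hydrolysis at 25 °C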
PREPL inh: inhibitors of human prolyl oligopeptidase-like enzyme PREPL; Q4J6C6; recombinant PREPL, fluorescence polarization activity-based probe; inhibition, % at 5.96 µM; 0.68% of 320,000 active; AID 2751; in the data active = inhibition above about 43%;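 note: 0% = enzyme with DMSO and 100% = wells lacking enzyme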
Numbers without * were called inactive.

Clc1ccc(C2Nc3ccccc3-n3cccc32)cc1 (stereo not drawn) was read as LYPLA2 counter -4.5, proCasp7 act 27.7*, LYPLA1 counter -2.1, proCasp3 act -1.8 and PREPL inh -2.0.
For O=C1COc2ccc(-c3csc(NCCc4ccccc4)n3)cc2N1 the results were LYPLA2 counter -8.6, proCasp7 act -9.5, LYPLA1 counter -4.8, proCasp3 act 2.0 and PREPL inh 50.6*.
For COc1c(S(=O)(=O)NCCN2CCOCC2)ccc(Cl)c1Cl the results were LYPLA2 counter -2.1, proCasp7 act 0.9, LYPLA1 counter -1.4, proCasp3 act 15.4 and PREPL inh 43.8*.
Screening Cc1oc(-c2ccc(Cl)cc2)nc1CN1CCC(C(=O)NCc2cccnc2)CC1 returned LYPLA2 counter -1.4, proCasp7 act 1.2, LYPLA1 counter -3.4, proCasp3 act 10.3 and PREPL inh 12.1.
`O=C(CN1CCN(c2nc(-c3ccccc3)cs2)CC1)Nc1ccc2c(c1)OCO2` gave LYPLA2 counter -0.8, proCasp7 act -1.6, LYPLA1 counter -0.4, proCasp3 act -1.6 and PREPL inh 48.2*.
CC(C)(C)c1cc(NCc2ccccn2)n2ncc(-c3ccc(Cl)cc3)c2n1 was read as LYPLA2 counter -1.6, proCasp7 act 5.0, LYPLA1 counter 0.1, proCasp3 act -5.5 and PREPL inh 17.1.
CCOc1ccc(N2CC(C(=O)NNC(=O)c3ccc(Br)cc3)CC2=O)cc1 (stereo not drawn) was read as LYPLA2 counter 12.6, proCasp7 act -2.6, LYPLA1 counter 1.0, proCasp3 act -12.3 and PREPL inh 12.8.
For COc1cc(OC)c(NC(=O)CCNS(=O)(=O)c2ccc3c(c2)CC(C)N3C(C)=O)cc1Cl (stereo not drawn) the results were LYPLA2 counter -6.3, proCasp7 act -0.6, LYPLA1 counter -8.8, proCasp3 act 3.0 and PREPL inh 3.5.
For CC1(C)CCCN(C(=O)c2ccc3c(c2NCCO)C(=O)c2ccccc2C3=O)C1 the results were LYPLA2 counter -6.6, proCasp7 act -5.2, LYPLA1 counter -2.3, proCasp3 act -0.6 and PREPL inh 53.4*.
Screening C=CCn1c(SCC(=O)NC2CCS(=O)(=O)C2)nnc1-c1ccncc1 (stereo not drawn) returned LYPLA2 counter -5.2, proCasp7 act 2.5, LYPLA1 counter -4.8, proCasp3 act 3.3 and PREPL inh 2.5.
CCOC(=O)CSc1nc2ccc(N3CCOCC3)cc2c(=O)n1Cc1ccc2c(c1)OCO2 was read as LYPLA2 counter -3.6, proCasp7 act 3.4, LYPLA1 counter -3.4, proCasp3 act 1.4 and PREPL inh 52.1*.
`COc1cc(/C=C(\C#N)c2nc3ccccc3[nH]2)ccc1OC(=O)c1ccco1` gave LYPLA2 counter -16.4, proCasp7 act -16.6, LYPLA1 counter -14.0, proCasp3 act -1.1 and PREPL inh 79.6*.
C#CCOCCOCCOCCNc1nc(N2CCN(C(=O)CCCCCCCCCCNC(=O)[C@H](CCCCN)n3cc(C[C@@H](C)CC)nn3)CC2)nc(N2CCN(C(=O)CCCCCCCCCCNC(=O)[C@H](CCCCN)n3cc(C[C@@H](C)CC)nn3)CC2)n1 was read as LYPLA2 counter -12.6, proCasp7 act 9.3, LYPLA1 counter -9.9, proCasp3 act -13.3 and PREPL inh 46.5*.
For O=C(CSc1nc2ccccc2o1)Nc1ccc(N2CCOCC2)cc1 the results were LYPLA2 counter 1.7, proCasp7 act -7.7, LYPLA1 counter 1.3, proCasp3 act -15.4 and PREPL inh 43.6*.
Screening CCCCC1=CC2=CC(=O)C(C)(OC(=O)c3ccc(Cl)nc3)C(=O)C2=CO1 (stereo not drawn) returned LYPLA2 counter 20.2, proCasp7 act -3.3, LYPLA1 counter 19.8*, proCasp3 act -0.8 and PREPL inh 14.3.
For Nc1ccc(Br)c2c1C(=O)c1ccccc1C2=O the results were LYPLA2 counter 2.7, proCasp7 act -8.7, LYPLA1 counter 3.9, proCasp3 act 3.5 and PREPL inh 19.1.
`COc1cc(Sc2ccc(C)cc2)c(OC)cc1N` gave LYPLA2 counter 5.5, proCasp7 act -20.3, LYPLA1 counter 1.1, proCasp3 act -8.4 and PREPL inh 47.2*.
`Cc1ccc(NC(=O)CSc2nc3ccccc3nc2N2CCCC2)cc1` gave LYPLA2 counter -9.2, proCasp7 act -2.3, LYPLA1 counter -1.7, proCasp3 act 39.6* and PREPL inh 3.8.

High-throughput results from PubChem.
